{"source": "ChEMBL document CHEMBL4390639", "about": "“Design, Synthesis, and Biological Evaluation of Novel Allosteric Protein Disulfide Isomerase Inhibitors” (J Med Chem, 2019)", "key": {"U-87 MG [1]": {"system": "U-87 MG", "test": "Up regulation of NMRAL2P gene expression in human U87MG cells at 16 uM incubated for 4 hrs followed by bromouridine addition during last 30 mins of incubation by TRIzol-reagent based Bru-Seq analysis relative to control", "format": "functional, U-87MG ATCC", "procedure,_shortened": "(§1)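 U87MG cells exposed to compound or DMSO vehicle for 4 h, with 2 mM bromouridine added for the final 30 min. Total RNA isolated with TRIzol; Bru-labelled nascent RNA captured on anti-BrdU antibody-conjugated magnetic beads and sequenced. Transcript abundance expressed as RPKM relative to DMSO. Experiment performed once.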"}, "U-87 MG [2]": {"system": "U-87 MG", "test": "Up regulation of AKR1C1 gene expression in human U87MG cells at 16 uM incubated for 4 hrs followed by bromouridine addition during last 30 mins of incubation by TRIzol-reagent based Bru-Seq analysis relative to control", "format": "functional, U-87MG ATCC", "procedure,_shortened": "as §1"}, "U-87 MG [3]": {"system": "U-87 MG", "test": "Up regulation of OSGIN1 gene expression in human U87MG cells at 16 uM incubated for 4 hrs followed by bromouridine addition during last 30 mins of incubation by TRIzol-reagent based Bru-Seq analysis relative to control", "format": "functional, U-87MG ATCC", "procedure,_shortened": "as §1"}, "U-87 MG [4]": {"system": "U-87 MG", "test": "Up regulation of AC005324.3 gene expression in human U87MG cells at 16 uM incubated for 4 hrs followed by bromouridine addition during last 30 mins of incubation by TRIzol-reagent based Bru-Seq analysis relative to control", "format": "functional, U-87MG ATCC", "procedure,_shortened": "as §1"}, "U-87 MG [5]": {"system": "U-87 MG", "test": "Up regulation of AC087672.3 gene expression in human U87MG cells at 16 uM incubated for 4 hrs followed by bromouridine addition during last 30 mins of incubation by TRIzol-reagent based Bru-Seq analysis relative to control", "format": "functional, U-87MG ATCC", "procedure,_shortened": "as §1"}, "U-87 MG [6]": {"system": "U-87 MG", "test": "Up regulation of BAG3 gene expression in human U87MG cells at 16 uM incubated for 4 hrs followed by bromouridine addition during last 30 mins of incubation by TRIzol-reagent based Bru-Seq analysis relative to control", "format": "functional, U-87MG ATCC", "procedure,_shortened": "as §1"}, "U-87 MG [7]": {"system": "U-87 MG", "test": "Up regulation of FTH1 gene expression in human U87MG cells at 16 uM incubated for 4 hrs followed by bromouridine addition during last 30 mins of incubation by TRIzol-reagent based Bru-Seq analysis relative to control", "format": "functional, U-87MG ATCC", "procedure,_shortened": "as §1"}, "U-87 MG [8]": {"system": "U-87 MG", "test": "Down regulation of CSF3 gene expression in human U87MG cells at 16 uM incubated for 4 hrs followed by bromouridine addition during last 30 mins of incubation by TRIzol-reagent based Bru-Seq analysis relative to control", "format": "functional, U-87MG ATCC", "procedure,_shortened": "as §1"}, "U-87 MG [9]": {"system": "U-87 MG", "test": "Down regulation of HLA-DQB1 gene expression in human U87MG cells at 16 uM incubated for 4 hrs followed by bromouridine addition during last 30 mins of incubation by TRIzol-reagent based Bru-Seq analysis relative to control", "format": "functional, U-87MG ATCC", "procedure,_shortened": "as §1"}, "U-87 MG [10]": {"system": "U-87 MG", "test": "Down regulation of LRRN3 gene expression in human U87MG cells at 16 uM incubated for 4 hrs followed by bromouridine addition during last 30 mins of incubation by TRIzol-reagent based Bru-Seq analysis relative to control", "format": "functional, U-87MG ATCC", "procedure,_shortened": "as §1"}, "U-87 MG [11]": {"system": "U-87 MG", "test": "Down regulation of KCTD4 gene expression in human U87MG cells at 16 uM incubated for 4 hrs followed by bromouridine addition during last 30 mins of incubation by TRIzol-reagent based Bru-Seq analysis relative to control", "format": "functional, U-87MG ATCC"}, "[12]": {"molecular_target": "Protein disulfide-isomerase (Homo sapiens, UniProt P07237)", "sequence (P07237 whole entry)": "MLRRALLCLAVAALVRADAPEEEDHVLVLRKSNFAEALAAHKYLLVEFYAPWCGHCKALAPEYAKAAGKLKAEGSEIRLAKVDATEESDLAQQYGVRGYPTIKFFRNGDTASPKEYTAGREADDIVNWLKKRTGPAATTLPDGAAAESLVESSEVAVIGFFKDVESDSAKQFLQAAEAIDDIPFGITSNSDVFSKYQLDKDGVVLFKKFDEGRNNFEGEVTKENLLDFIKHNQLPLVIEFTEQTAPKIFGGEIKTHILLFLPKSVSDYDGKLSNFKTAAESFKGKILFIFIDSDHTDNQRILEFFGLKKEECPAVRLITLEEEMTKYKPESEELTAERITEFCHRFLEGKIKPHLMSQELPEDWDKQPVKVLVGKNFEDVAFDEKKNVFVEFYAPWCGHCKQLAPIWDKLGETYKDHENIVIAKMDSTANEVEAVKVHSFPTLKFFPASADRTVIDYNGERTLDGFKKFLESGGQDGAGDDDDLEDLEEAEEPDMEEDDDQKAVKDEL", "test": "Binding affinity to recombinant human N-terminal His-tagged PDI expressed in Escherichia coli BL21 (DE3) pLysS by ROX dye based thermal shift assay", "procedure,_shortened": "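Thermal shift conditions: PDI (0.5 mg/mL, 50 mM Tris, pH 7.0) with ROX dye, heated 25–99 °C at 1 °C/min. […] Kd was fitted from melting-temperature change versus vehicle.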"}, "A 172": {"system": "A 172", "test": "Antimigratory activity against human A172 cells at 10 uM measured after 4 hrs by Giemsa staining based transwell migration assay", "format": "functional, cell-based", "procedure,_shortened": "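A172 cells (1 x 10^5) were treated with compound and seeded into inserts with 8.0 μm PET membrane in serum-free medium. DMEM with 10% FBS was in the lower well; wells without FBS served as control. After 4 h, migrated cells were Giemsa-stained and imaged at 10X, 5 fields per well.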"}, "U-87 MG [13]": {"system": "U-87 MG", "test": "Up regulation of HSPA1B gene expression in human U87MG cells at 10 uM incubated for 4 hrs followed by bromouridine addition during last 30 mins of incubation by TRIzol-reagent based Bru-Seq analysis relative to control", "format": "functional, U-87MG ATCC", "procedure,_shortened": "as §1"}, "U-87 MG [14]": {"system": "U-87 MG", "test": "Up regulation of INHBA gene expression in human U87MG cells at 10 uM incubated for 4 hrs followed by bromouridine addition during last 30 mins of incubation by TRIzol-reagent based Bru-Seq analysis relative to control", "format": "functional, U-87MG ATCC", "procedure,_shortened": "as §1"}, "U-87 MG [15]": {"system": "U-87 MG", "test": "Up regulation of SLC7A11 gene expression in human U87MG cells at 10 uM incubated for 4 hrs followed by bromouridine addition during last 30 mins of incubation by TRIzol-reagent based Bru-Seq analysis relative to control", "format": "functional, U-87MG ATCC", "procedure,_shortened": "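U87MG cells treated 4 h with test compound (10 or 16 μM, as per line) or DMSO; 2 mM bromouridine added for final 30 min. Total RNA isolated with TRIzol, Bru-labelled nascent RNA captured with anti-BrdU antibody magnetic beads and sequenced; transcript abundance (RPKM) compared with DMSO control. Single experiment.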"}, "U-87 MG [16]": {"system": "U-87 MG", "test": "Up regulation of ATP6 V0D2 gene expression in human U87MG cells at 10 uM incubated for 4 hrs followed by bromouridine addition during last 30 mins of incubation by TRIzol-reagent based Bru-Seq analysis relative to control", "format": "functional, U-87MG ATCC", "procedure,_shortened": "as §1"}, "U-87 MG [17]": {"system": "U-87 MG", "test": "Down regulation of AKAP5 gene expression in human U87MG cells at 10 uM incubated for 4 hrs followed by bromouridine addition during last 30 mins of incubation by TRIzol-reagent based Bru-Seq analysis relative to control", "format": "functional, U-87MG ATCC"}, "U-87 MG [18]": {"system": "U-87 MG", "test": "Down regulation of HLA-DQB1 gene expression in human U87MG cells at 10 uM incubated for 4 hrs followed by bromouridine addition during last 30 mins of incubation by TRIzol-reagent based Bru-Seq analysis relative to control", "format": "functional, U-87MG ATCC"}, "U-87 MG [19]": {"system": "U-87 MG", "test": "Down regulation of ZNF404 gene expression in human U87MG cells at 10 uM incubated for 4 hrs followed by bromouridine addition during last 30 mins of incubation by TRIzol-reagent based Bru-Seq analysis relative to control", "format": "functional, U-87MG ATCC", "procedure,_shortened": "as §1"}, "U-87 MG [20]": {"system": "U-87 MG", "test": "Down regulation of HIST1H2BC gene expression in human U87MG cells at 10 uM incubated for 4 hrs followed by bromouridine addition during last 30 mins of incubation by TRIzol-reagent based Bru-Seq analysis relative to control", "format": "functional, U-87MG ATCC"}, "U-87 MG [21]": {"system": "U-87 MG", "test": "Down regulation of BBS10 gene expression in human U87MG cells at 10 uM incubated for 4 hrs followed by bromouridine addition during last 30 mins of incubation by TRIzol-reagent based Bru-Seq analysis relative to control", "format": "functional, U-87MG ATCC"}, "U-87 MG [22]": {"system": "U-87 MG", "test": "Down regulation of CCNA2 gene expression in human U87MG cells at 10 uM incubated for 4 hrs followed by bromouridine addition during last 30 mins of incubation by TRIzol-reagent based Bru-Seq analysis relative to control", "format": "functional, U-87MG ATCC"}}, "note": "Active and inactive are the calls of the source. No cut-off for these calls is given here.", "data": [{"smiles": "COC(=O)c1cccc(/C=C/C(=O)c2cccc(O)c2)c1", "values": [{"measurement": "fold change (FC)", "setting": "U-87 MG [1]", "value": 15}, {"measurement": "log2FC", "setting": "U-87 MG [1]", "value": 4.1}, {"measurement": "fold change (FC)", "setting": "U-87 MG [2]", "value": 8.1}, {"measurement": "fold change (FC)", "setting": "U-87 MG [3]", "value": 5.4}, {"measurement": "fold change (FC)", "setting": "U-87 MG [4]", "value": 5.3}, {"measurement": "fold change (FC)", "setting": "U-87 MG [5]", "value": 3.8}, {"measurement": "fold change (FC)", "setting": "U-87 MG [6]", "value": 1.9}, {"measurement": "fold change (FC)", "setting": "U-87 MG [7]", "value": 1.9}, {"measurement": "fold change (FC)", "setting": "U-87 MG [8]", "value": 8.3}, {"measurement": "fold change (FC)", "setting": "U-87 MG [9]", "value": 3.7}, {"measurement": "fold change (FC)", "setting": "U-87 MG [10]", "value": 3.6}, {"measurement": "fold change (FC)", "setting": "U-87 MG [11]", "value": 3}]}, {"smiles": "N#Cc1cccc(/C=C/C(=O)c2ccc(O)cc2)c1", "values": [{"measurement": "Kd", "setting": "[12]", "value": 9.8, "unit": "µM"}]}, {"smiles": "CCCCCN(CCCCC)S(=O)(=O)c1ccc(C(=O)/C=C/c2cccc(C#N)c2)cc1", "values": [{"measurement": "Activity", "setting": "A 172", "value": "Active"}, {"measurement": "fold change (FC)", "setting": "U-87 MG [13]", "value": 107.2}, {"measurement": "fold change (FC)", "setting": "U-87 MG [14]", "value": 27}, {"measurement": "fold change (FC)", "setting": "U-87 MG [15]", "value": 20.8}, {"measurement": "fold change (FC)", "setting": "U-87 MG [16]", "value": 11.9}, {"measurement": "fold change (FC)", "setting": "U-87 MG [17]", "value": 3.4}, {"measurement": "fold change (FC)", "setting": "U-87 MG [18]", "value": 2.9}, {"measurement": "fold change (FC)", "setting": "U-87 MG [19]", "value": 2.7}, {"measurement": "fold change (FC)", "setting": "U-87 MG [20]", "value": 2.3}, {"measurement": "fold change (FC)", "setting": "U-87 MG [21]", "value": 2.3}, {"measurement": "fold change (FC)", "setting": "U-87 MG [22]", "value": 2.3}]}]}
